Assay results taken from ChEMBL document CHEMBL5724801, “EUbOPEN Chemogenomics Library - Multiplex” (2024).
Where “and” joins values, the source holds several entries; their conditions need not be identical. Identical values can stand only once.

Tested on: HEK-293T
Assay: Multiplex assay against HEK293T
Format: toxicity, cell-based
Settings: human
Procedure, shortened: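 Four dyes were applied at seeding to live cells: Hoechst33342, BioTracker Green Microtubule Cytoskeleton Dye, MitoTracker Red and Annexin V Alexa Fluor 680. Imaging after compound addition used a CQ1 microscope at 37°C and 5% CO2. CellPathfinder machine-learning gating then sorted cells into Hoechst high-intensity objects or normal cells, normal cells into healthy, pyknosed or fragmented nuclei, and pyknosed cells into mitotic or apoptotic, with tubulin, mitochondrial-mass and membrane-permeability phenotypes given as per cents of healthy-nucleus cells.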

[1] = 12 h, 1 µM, compound concentration 1 uM
[2] = 12 h, 10 µM, compound concentration 10 uM
[3] = 24 h, 1 µM, compound concentration 1 uM
[4] = 24 h, 10 µM, compound concentration 10 uM
[5] = 48 h, 1 µM, compound concentration 1 uM
[6] = 48 h, 10 µM, compound concentration 10 uM

S=C(NCCCc1c[nH]cn1)NCCCN(Cc1ccc(Cl)c(Cl)c1)c1ccc(Br)cn1
Population Apoptotic (%) [1]: 39% and 53% | Population Fragmented Nuclei (%) [1]: 8% and 5% | Population Healthy Nuclei (%) [1]: 78% and 79% | Population Hoechst High Intensity Objects (%) [1]: 17% and 6% | Population Membrane Permeable-Phenotype (%) [1]: 0% | Population Mitochondria Different-Phenotype (%) [1]: 50% and 58% | Population Mitotic Cells (%) [1]: 60% and 46% | Population Normal (%) [1]: 82% and 93% | Population Pyknosed Nuclei (%) [1]: 13% and 14% | Population Tubulin-Different-Phenotype (%) [1]: 36% and 35% | Total Cell Count [1]: 378 and 294 | Population Apoptotic (%) [2]: 90% and 77% | Population Fragmented Nuclei (%) [2]: 4% and 8% | Population Healthy Nuclei (%) [2]: 57% and 71% | Population Hoechst High Intensity Objects (%) [2]: 33% and 19% | Population Membrane Permeable-Phenotype (%) [2]: 0% | Population Mitochondria Different-Phenotype (%) [2]: 77% and 84% | Population Mitotic Cells (%) [2]: 9% and 22% | Population Normal (%) [2]: 66% and 80% | Population Pyknosed Nuclei (%) [2]: 38% and 19% | Population Tubulin-Different-Phenotype (%) [2]: 78% | Total Cell Count [2]: 242 and 229 | Population Apoptotic (%) [3]: 39% and 41% | Population Fragmented Nuclei (%) [3]: 10% and 9% | Population Healthy Nuclei (%) [3]: 73% and 81% | Population Hoechst High Intensity Objects (%) [3]: 22% and 13% | Population Membrane Permeable-Phenotype (%) [3]: 0% | Population Mitochondria Different-Phenotype (%) [3]: 45% and 48% | Population Mitotic Cells (%) [3]: 60% and 58% | Population Normal (%) [3]: 77% and 86% | Population Pyknosed Nuclei (%) [3]: 16% and 9% | Population Tubulin-Different-Phenotype (%) [3]: 32% | Total Cell Count [3]: 326 and 301 | Population Apoptotic (%) [4]: 85% and 82% | Population Fragmented Nuclei (%) [4]: 11% and 16% | Population Healthy Nuclei (%) [4]: 49% and 59% | Population Hoechst High Intensity Objects (%) [4]: 48% and 39% | Population Membrane Permeable-Phenotype (%) [4]: 1% and 0% | Population Mitochondria Different-Phenotype (%) [4]: 75% and 82% | Population Mitotic Cells (%) [4]: 14% and 17% | Population Normal (%) [4]: 51% and 61% | Population Pyknosed Nuclei (%) [4]: 39% and 23% | Population Tubulin-Different-Phenotype (%) [4]: 78% | Total Cell Count [4]: 237 and 200 | Population Apoptotic (%) [5]: 47% and 36% | Population Fragmented Nuclei (%) [5]: 14% and 17% | Population Healthy Nuclei (%) [5]: 65% and 73% | Population Hoechst High Intensity Objects (%) [5]: 36% and 27% | Population Membrane Permeable-Phenotype (%) [5]: 3% and 0% | Population Mitochondria Different-Phenotype (%) [5]: 38% and 32% | Population Mitotic Cells (%) [5]: 52% and 63% | Population Normal (%) [5]: 63% and 72% | Population Pyknosed Nuclei (%) [5]: 19% and 9% | Population Tubulin-Different-Phenotype (%) [5]: 29% and 19% | Total Cell Count [5]: 307 and 277 | Population Apoptotic (%) [6]: 84% and 75% | Population Fragmented Nuclei (%) [6]: 23% and 21% | Population Healthy Nuclei (%) [6]: 23% | Population Hoechst High Intensity Objects (%) [6]: 75% and 67% | Population Membrane Permeable-Phenotype (%) [6]: 0% | Population Mitochondria Different-Phenotype (%) [6]: 86% and 80% | Population Mitotic Cells (%) [6]: 15% and 25% | Population Normal (%) [6]: 24% and 32% | Population Pyknosed Nuclei (%) [6]: 52% and 55% | Population Tubulin-Different-Phenotype (%) [6]: 53% and 40% | Total Cell Count [6]: 256 and 203

CCc1nn2c(C)cc(C)nc2c1Cc1ccc(-c2nnc(C3CCNCC3)o2)cc1
Population Apoptotic (%) [1]: 35% and 51% | Population Fragmented Nuclei (%) [1]: 9% and 7% | Population Healthy Nuclei (%) [1]: 80% and 78% | Population Hoechst High Intensity Objects (%) [1]: 7% and 5% | Population Membrane Permeable-Phenotype (%) [1]: 0% | Population Mitochondria Different-Phenotype (%) [1]: 54% and 62% | Population Mitotic Cells (%) [1]: 64% and 48% | Population Normal (%) [1]: 92% and 94% | Population Pyknosed Nuclei (%) [1]: 10% and 13% | Population Tubulin-Different-Phenotype (%) [1]: 37% and 19% | Total Cell Count [1]: 401 and 395 | Population Apoptotic (%) [2]: 63% and 56% | Population Fragmented Nuclei (%) [2]: 6% and 4% | Population Healthy Nuclei (%) [2]: 68% and 78% | Population Hoechst High Intensity Objects (%) [2]: 11% and 12% | Population Membrane Permeable-Phenotype (%) [2]: 0% | Population Mitochondria Different-Phenotype (%) [2]: 85% and 86% | Population Mitotic Cells (%) [2]: 36% and 43% | Population Normal (%) [2]: 88% and 87% | Population Pyknosed Nuclei (%) [2]: 25% and 17% | Population Tubulin-Different-Phenotype (%) [2]: 65% and 48% | Total Cell Count [2]: 319 and 293 | Population Apoptotic (%) [3]: 44% and 34% | Population Fragmented Nuclei (%) [3]: 10% and 7% | Population Healthy Nuclei (%) [3]: 76% and 78% | Population Hoechst High Intensity Objects (%) [3]: 4% and 5% | Population Membrane Permeable-Phenotype (%) [3]: 0% | Population Mitochondria Different-Phenotype (%) [3]: 36% and 50% | Population Mitotic Cells (%) [3]: 55% and 65% | Population Normal (%) [3]: 95% and 94% | Population Pyknosed Nuclei (%) [3]: 13% | Population Tubulin-Different-Phenotype (%) [3]: 23% and 19% | Total Cell Count [3]: 529 and 542 | Population Apoptotic (%) [4]: 69% and 41% | Population Fragmented Nuclei (%) [4]: 11% and 10% | Population Healthy Nuclei (%) [4]: 72% and 77% | Population Hoechst High Intensity Objects (%) [4]: 5% and 7% | Population Membrane Permeable-Phenotype (%) [4]: 0% | Population Mitochondria Different-Phenotype (%) [4]: 73% and 78% | Population Mitotic Cells (%) [4]: 30% and 58% | Population Normal (%) [4]: 94% and 92% | Population Pyknosed Nuclei (%) [4]: 15% and 11% | Population Tubulin-Different-Phenotype (%) [4]: 50% and 45% | Total Cell Count [4]: 448 and 389 | Population Apoptotic (%) [5]: 28% and 32% | Population Fragmented Nuclei (%) [5]: 12% and 11% | Population Healthy Nuclei (%) [5]: 79% and 83% | Population Hoechst High Intensity Objects (%) [5]: 2% and 5% | Population Membrane Permeable-Phenotype (%) [5]: 0% | Population Mitochondria Different-Phenotype (%) [5]: 25% and 24% | Population Mitotic Cells (%) [5]: 71% and 67% | Population Normal (%) [5]: 97% and 94% | Population Pyknosed Nuclei (%) [5]: 8% and 5% | Population Tubulin-Different-Phenotype (%) [5]: 15% and 10% | Total Cell Count [5]: 842 and 829 | Population Apoptotic (%) [6]: 54% and 50% | Population Fragmented Nuclei (%) [6]: 14% and 12% | Population Healthy Nuclei (%) [6]: 72% and 80% | Population Hoechst High Intensity Objects (%) [6]: 4% and 3% | Population Membrane Permeable-Phenotype (%) [6]: 0% | Population Mitochondria Different-Phenotype (%) [6]: 59% and 56% | Population Mitotic Cells (%) [6]: 45% and 50% | Population Normal (%) [6]: 95% and 96% | Population Pyknosed Nuclei (%) [6]: 13% and 6% | Population Tubulin-Different-Phenotype (%) [6]: 32% and 26% | Total Cell Count [6]: 517 and 607

CC(F)(F)CN1CCOc2c(nn(-c3ccccc3Cl)c2-c2ccc(Cl)cc2)C1=O
Population Apoptotic (%) [1]: 29% and 64% | Population Healthy Nuclei (%) [1]: 77% and 78% | Population Membrane Permeable-Phenotype (%) [1]: 0% | Population Mitochondria Different-Phenotype (%) [1]: 43% and 53% | Population Mitotic Cells (%) [1]: 70% and 35% | Population Normal (%) [1]: 93% and 91% | Population Pyknosed Nuclei (%) [1]: 12% and 16% | Total Cell Count [1]: 397 and 369 | Population Apoptotic (%) [2]: 57% and 43% | Population Healthy Nuclei (%) [2]: 73% and 75% | Population Membrane Permeable-Phenotype (%) [2]: 0% | Population Mitochondria Different-Phenotype (%) [2]: 78% and 84% | Population Mitotic Cells (%) [2]: 42% and 56% | Population Normal (%) [2]: 89% and 94% | Population Pyknosed Nuclei (%) [2]: 22% and 18% | Total Cell Count [2]: 384 and 397 | Population Apoptotic (%) [3]: 25% and 43% | Population Healthy Nuclei (%) [3]: 79% and 84% | Population Membrane Permeable-Phenotype (%) [3]: 0% | Population Mitochondria Different-Phenotype (%) [3]: 22% and 31% | Population Mitotic Cells (%) [3]: 74% and 56% | Population Normal (%) [3]: 97% and 93% | Population Pyknosed Nuclei (%) [3]: 11% and 8% | Total Cell Count [3]: 568 and 478 | Population Apoptotic (%) [4]: 57% and 41% | Population Healthy Nuclei (%) [4]: 76% and 80% | Population Membrane Permeable-Phenotype (%) [4]: 0% | Population Mitochondria Different-Phenotype (%) [4]: 71% and 79% | Population Mitotic Cells (%) [4]: 42% and 58% | Population Normal (%) [4]: 92% and 94% | Population Pyknosed Nuclei (%) [4]: 15% | Population Tubulin-Different-Phenotype (%) [4]: 50% | Total Cell Count [4]: 450 and 477 | Population Apoptotic (%) [5]: 22% and 25% | Population Healthy Nuclei (%) [5]: 77% and 79% | Population Membrane Permeable-Phenotype (%) [5]: 1% | Population Mitochondria Different-Phenotype (%) [5]: 14% and 23% | Population Mitotic Cells (%) [5]: 77% and 74% | Population Normal (%) [5]: 99% and 97% | Population Pyknosed Nuclei (%) [5]: 7% | Population Tubulin-Different-Phenotype (%) [5]: 8% | Total Cell Count [5]: 1015 and 734 | Population Apoptotic (%) [6]: 55% and 35% | Population Healthy Nuclei (%) [6]: 74% and 78% | Population Membrane Permeable-Phenotype (%) [6]: 0% | Population Mitochondria Different-Phenotype (%) [6]: 62% and 68% | Population Mitotic Cells (%) [6]: 44% and 65% | Population Normal (%) [6]: 93% | Population Pyknosed Nuclei (%) [6]: 11% | Total Cell Count [6]: 540 and 558
